pEC50: −log10 of the molar value.
What was measured:
WT AgrC-II = assay: β-lactamase reporter assay, WT AgrC-II; format: cell-based, S. aureus; details: read-out: EC50 (no activation); P3-blaZ reporter cells, nitrocefin method
Outline: (§1)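 Agr-deficient S. aureus RN10829 derivatives lacking AIP production, carrying a chromosomal P3-blaZ fusion and agrP2-driven plasmid agrC (compatible plasmids for co-expression), grown to mid-exponential phase in CYGP or MH broth at 37 °C with shaking. Cells were plated and given increasing synthetic AIP. β-Lactamase was read by nitrocefin initial velocity as percent maximal activation. EC50 came from a four-parameter logistic fit. Two or three replicates.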

AgrC-IHis / AgrC-IKin = assay: β-lactamase reporter assay, activation of co-expressed AgrC-IHis / AgrC-IKin; format: cell-based, S. aureus; details: co-expressed mutants
Outline: as §1

AgrC-I G394A = assay: β-lactamase reporter assay, AgrC-I G394A; format: cell-based, S. aureus; details: individual G-box glycine mutant; varying concentrations of synthetic AIP
[1] = system: AgrC-ISensor, His / AgrC-ISensor, Kin; assay: β-lactamase reporter assay, co-expressed AgrC-ISensor, His / AgrC-ISensor, Kin; format: cell-based, S. aureus
Outline: as §1

AgrC-II = details: background statement, no reference at the place; cited from earlier work
[2] = system: AgrC-IHis / AgrC-IΔ1-135, Kin; assay: β-lactamase reporter assay, AgrC-IHis / truncated AgrC-IΔ1-135, Kin; format: cell-based, S. aureus; details: full-length AgrC-IHis with AgrC-IΔ1-135, Kin (Figure S5B)
[3] = system: AgrC-IHis / AgrC-ISensor, Kin; assay: β-lactamase reporter assay, activation of AgrC-IHis / AgrC-ISensor, Kin; format: cell-based, S. aureus; details: Kin combined with AgrC-IHis versus AgrC-ISensor, His
AgrC-IHis (H239Q) = assay: β-lactamase reporter assay, AgrC-IHis; format: cell-based, S. aureus; details: H-box mutant; varying concentrations of synthetic AIP (Figure S1)
Outline: as §1

AgrC-I G396A = assay: β-lactamase reporter assay, AgrC-I G396A; format: cell-based, S. aureus; details: individual G-box glycine mutant; varying concentrations of synthetic AIP
AgrC-I-GFP = assay: β-lactamase reporter assay, AgrC-I-GFP; format: cell-based, S. aureus; details: C-terminal GFP fusion (Figure S2)
AgrC-I N339D = assay: β-lactamase reporter assay, AgrC-I N339D; format: cell-based, S. aureus; details: N-box mutant; varying concentrations of synthetic AIP
[4] = system: AgrC-ISensor (T104V, S107A, S116I); details: mutations in second extracellular loop; ref Geisinger et al., 2008; cited from earlier work
[5] = system: N-terminal truncations of AgrC-I; assay: β-lactamase reporter assay, N-terminally truncated AgrC-I alone; format: cell-based, S. aureus; details: two truncated sensor domains, expressed alone (Figure S5A)

For AIP-I, the pEC50 (WT AgrC-II) was less than 5.00, the “maximal activity compared to WT AgrC” value (AgrC-IHis / AgrC-IKin) was “moderately reduced compared to WT AgrC” and the receptor activation (AgrC-I G394A) was “weaker activation than that seen with AgrC-I N339D”. For the same substance, the “reduction in activity compared with WT sensor domains” value ([1]; AgrC-ISensor, His / AgrC-ISensor, Kin versus WT sensor domains) was “over 150 -fold”, the pEC50 ([1]; co-expressed mutants, both sensor domains mutated) was 5.21 and the “antagonism of AgrC-II” value (AgrC-II) was “potent cross-group inhibitors”. For the same substance, the “activation by AIP-I” value [2] was “significant activity”, the “maximal activation relative to full-length complementary pair” value [2] was “only a third of that observed for the full-length complementary pair” and the “increase in activation by AIP-I” value [3] was “approximately 30 -fold”. For the same substance, the receptor activation (AgrC-IHis (H239Q)) was “completely inactive”, the receptor activation (AgrC-I G396A) was “weaker activation than that seen with AgrC-I N339D” and the “receptor activation compared to WT” value (AgrC-I-GFP) was “only slightly decreased compared to the WT receptor”. For the same substance, the receptor activation (AgrC-I N339D) was “only partially reduced receptor activation”, the “reduction in sensitivity to AIP-I” value [4] was “about 50 -fold” and the “activation by AIP-I” value [5] was “None of the resulting dimers, with two truncated sensor domains, displayed significant activity”.
